Values after ≈ are worked out from the molar mass of the structure shown.
Experiments:
Type in all cases: functional
Conditions in all cases: time 7 day
[1] = system: Mycobacterium tuberculosis; experiment: Antitubercular activity against FQ resistant Mycobacterium tuberculosis H37Rv harboring gyrA Ala-90-Val mutant measured after 7 days by resazurin microtiter assay
In short: (§1)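 Resazurin microtiter assay with two-fold drug dilutions in complete 7H9 broth. Exponential-phase cells are diluted to a final OD600 of 0.005 in 7H9 without Tween. Incubation is 7 days at 37°C, then 0.01% resazurin is added and plates are held 24 h more. MIC is the lowest concentration preventing the blue-to-pink change. Each MIC is determined three times in duplicate experiments.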

[2] = system: Mycobacterium tuberculosis; experiment: Antitubercular activity against FQ resistant Mycobacterium tuberculosis H37Rv harboring gyrA Asp-94-Gly mutant measured after 7 days by resazurin microtiter assay; in short: as §1
[3] = system: Mycobacterium tuberculosis; experiment: Antitubercular activity against FQ resistant Mycobacterium tuberculosis H37Rv harboring gyrA Gly-88-Cys mutant measured after 7 days by resazurin microtiter assay; in short: as §1
[4] = system: Mycobacterium tuberculosis; experiment: Antitubercular activity against FQ resistant Mycobacterium tuberculosis H37Rv harboring gyrA Ser-91-Pro mutant measured after 7 days by resazurin microtiter assay; in short: as §1
[5] = system: Mycobacterium tuberculosis; experiment: Antitubercular activity against FQ resistant Mycobacterium tuberculosis H37Rv harboring gyrA Ala-90-Val/gyrB Glu-540-Val mutant measured after 7 days by resazurin microtiter assay; in short: as §1
[6] = system: Mycobacterium tuberculosis; experiment: Antitubercular activity against FQ resistant Mycobacterium tuberculosis H37Rv harboring gyrA Asp-94-Gly/gyrB Asp-500-Asn mutant measured after 7 days by resazurin microtiter assay; in short: as §1

Row | SMILES | MIC90 [1] | MIC90 [2] | MIC90 [3] | MIC90 [4] | MIC90 [5] | MIC90 [6]
1 | Cn1cc(C(=O)O)c(=O)c2cc([N+](=O)[O-])c3cccnc3c21 | 5.28 µM (≈ 1.58 µg/mL) | 2.64 µM (≈ 0.79 µg/mL) | 2.64 µM (≈ 0.79 µg/mL) | 5.28 µM (≈ 1.58 µg/mL) | 5.28 µM (≈ 1.58 µg/mL) | 5.28 µM (≈ 1.58 µg/mL)
2 | CCOC(=O)c1cn(C)c2c(cc([N+](=O)[O-])c3cccnc32)c1=O | >50 µM | 1.21 µM (≈ 0.396 µg/mL) | >50 µM | >50 µM | >50 µM | >50 µM
3 | CCn1cc(C(=O)O)c(=O)c2cc([N+](=O)[O-])c3cccnc3c21 | 11.68 µM (≈ 3.66 µg/mL) | 2.99 µM (≈ 0.937 µg/mL) | 11.68 µM (≈ 3.66 µg/mL) | 11.68 µM (≈ 3.66 µg/mL) | 11.68 µM (≈ 3.66 µg/mL) | 5.84 µM (≈ 1.83 µg/mL)
4 | CCOC(=O)c1cn(CC)c2c(cc([N+](=O)[O-])c3cccnc32)c1=O | >50 µM | 4.99 µM (≈ 1.7 µg/mL) | >50 µM | >50 µM | >50 µM | >50 µM
5 | COc1c(N2C[C@@H]3CCCN[C@@H]3C2)c(F)cc2c(=O)c(C(=O)O)cn(C3CC3)c12 [MOXIFLOXACIN] | 3.08 µM (≈ 1.24 µg/mL) | 3.08 µM (≈ 1.24 µg/mL) | 6.16 µM (≈ 2.47 µg/mL) | 6.16 µM (≈ 2.47 µg/mL) | 6.16 µM (≈ 2.47 µg/mL) | 6.16 µM (≈ 2.47 µg/mL)
6 | CCn1cc(C(=O)O)c(=O)c2ccc(C)nc21 [NALIDIXIC ACID] | >50 µM | >50 µM | >50 µM | >50 µM | >50 µM | >50 µM
7 | CC1COc2c(N3CCN(C)CC3)c(F)cc3c(=O)c(C(=O)O)cn1c23 (configuration not stated) [OFLOXACIN] | 13.8 µM (≈ 4.99 µg/mL) | 13.8 µM (≈ 4.99 µg/mL) | 27.6 µM (≈ 9.97 µg/mL) | 27.6 µM (≈ 9.97 µg/mL) | 27.6 µM (≈ 9.97 µg/mL) | 27.6 µM (≈ 9.97 µg/mL)

Source: ChEMBL document CHEMBL4765453, “Phenanthrolinic analogs of quinolones show antibacterial activity against M. tuberculosis” (Eur J Med Chem, 2020)
